From ChEMBL document CHEMBL1126568, “Nucleosides and nucleotides. 122. 2'-C-cyano-2'-deoxy-1-beta-D-arabinofuranosylcytosine and its derivatives. A new class of nucleoside with a broad antitumor spectrum” (J Med Chem, 1993)

Tests used:
Type in all cases: functional
Mus musculus [1] = experiment: Tested for 60-day survivors after administration at 10 mg/kg orally in M5076 mouse reticulum cell sarcoma; details: route oral
Method in brief: (§1)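 Female BD2F1 mice were implanted s.c. with 1 × 10^6 M5076 cells and dosed orally on days 1, 4, 7, 10, 13 and 16. Vehicle was saline or 5% DMA in 0.5% CMC. Groups had six mice (three at 400 mg/kg), with nine untreated controls. The number of mice alive at 60 days was counted.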

Mus musculus [2] = experiment: Tested for 60-day survivors after administration at 20 mg/kg orally in M5076 mouse reticulum cell sarcoma; details: route oral; method in brief: as §1
Mus musculus [3] = experiment: Tested for 60-day survivors after administration at 30 mg/kg orally in M5076 mouse reticulum cell sarcoma; details: route oral; method in brief: as §1
Mus musculus [4] = experiment: Tested for 60-day survivors after administration at 40 mg/kg orally in M5076 mouse reticulum cell sarcoma; details: route oral; method in brief: as §1
Mus musculus [5] = experiment: Tested for 60-day survivors after administration at 50 mg/kg orally in M5076 mouse reticulum cell sarcoma; details: route oral; method in brief: as §1
Mus musculus [6] = experiment: Percent treated was determined after administration at 20 mg/kg orally; details: route oral
Method in brief: (§2)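 In female BD2F1 mice bearing s.c. M5076 sarcoma (1 × 10^6 cells), drug was given orally on days 1, 4, 7, 10, 13 and 16, with six mice per treated group and nine untreated controls. T/C (%) = median survival day of treated mice / median survival day of untreated controls × 100.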

Mus musculus [7] = experiment: Percent treated was determined after administration at 30 mg/kg orally; details: route oral; method in brief: as §2
Mus musculus [8] = experiment: Percent treated was determined after administration at 40 mg/kg orally; details: route oral; method in brief: as §2
Mus musculus [9] = experiment: Percent treated was determined after administration at 50 mg/kg orally; details: route oral; method in brief: as §2
Mus musculus [10] = experiment: Percent treated was determined after administration at 10 mg/kg orally; details: route oral; method in brief: as §2
Mus musculus [11] = experiment: Percent inhibition against M5076 mouse reticulum cell sarcoma after administration at 10 mg/kg orally on day 20; details: M5076, 480 h, route oral
Method in brief: (§3)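 Female BD2F1 mice (7-8 weeks, 20-25 g) were given 1 × 10^6 viable M5076 cells s.c. in the axillary region. Drug in saline or 5% DMA/0.5% CMC was given orally on days 1, 4, 7, 10, 13 and 16, with six mice per group and untreated controls. Tumor volume = 0.5 × length × width². Inhibition on day 20 = (1 − Vt/Vc) × 100.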

Mus musculus [12] = experiment: Percent inhibition against M5076 mouse reticulum cell sarcoma after administration at 20 mg/kg orally on day 20; details: M5076, 480 h, route oral; method in brief: as §3
Mus musculus [13] = experiment: Percent inhibition against M5076 mouse reticulum cell sarcoma after administration at 30 mg/kg orally on day 20; details: M5076, 480 h, route oral; method in brief: as §3
Mus musculus [14] = experiment: Percent inhibition against M5076 mouse reticulum cell sarcoma after administration at 40 mg/kg orally on day 20; details: M5076, 480 h, route oral; method in brief: as §3
Mus musculus [15] = experiment: Percent inhibition against M5076 mouse reticulum cell sarcoma after administration at 50 mg/kg orally on day 20; details: M5076, 480 h, route oral; method in brief: as §3
Mus musculus [16] = experiment: Weight change in M5076 mouse reticulum cell sarcoma after administration at 50 mg/kg orally; details: route oral
Method in brief: (§4)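 Mice were female BD2F1 bearing s.c. M5076 sarcoma (1 × 10^6 cells) and given oral drug on days 1, 4, 7, 10, 13 and 16. Body weight change (g) = average body weight on day 20 minus average on day 1.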

Mus musculus [17] = experiment: Weight change in M5076 mouse reticulum cell sarcoma after administration at 10 mg/kg orally; details: route oral; method in brief: as §4
Mus musculus [18] = experiment: Weight change in M5076 mouse reticulum cell sarcoma after administration at 30 mg/kg orally; details: route oral; method in brief: as §4
Mus musculus [19] = experiment: Weight change in M5076 mouse reticulum cell sarcoma after administration at 40 mg/kg orally; details: route oral; method in brief: as §4
Mus musculus [20] = experiment: Weight change in M5076 mouse reticulum cell sarcoma after administration at 20 mg/kg orally; details: route oral; method in brief: as §4

`O=c1[nH]cc(F)c(=O)[nH]1` [FLUOROURACIL] showed a Survivors (Mus musculus [1]) of 6, a Survivors (Mus musculus [2]) of 6 and a Survivors (Mus musculus [3]) of 6. It also gave a Survivors (Mus musculus [4]) of 6, a Survivors (Mus musculus [5]) of 6 and a T/C (Mus musculus [6]) of 85%. The T/C (Mus musculus [7]) was 86%, the T/C (Mus musculus [8]) was 79% and the T/C (Mus musculus [9]) was 79%. For the same compound, the T/C (Mus musculus [10]) was 94%, the inhibition in vivo at 10 mg/kg (Mus musculus [11]) was 1% and the inhibition in vivo at 20 mg/kg (Mus musculus [12]) was 6%. It also gave an inhibition in vivo at 30 mg/kg (Mus musculus [13]) of 9%, an inhibition in vivo at 40 mg/kg (Mus musculus [14]) of 17% and an inhibition in vivo at 50 mg/kg (Mus musculus [15]) of 28%. The Weight change (Mus musculus [16]) was 1.4 g, the Weight change (Mus musculus [17]) was 2.4 g and the Weight change (Mus musculus [18]) was 2.4 g. It also gave a Weight change (Mus musculus [19]) of 2.1 g and a Weight change (Mus musculus [20]) of 2.2 g.
